{"source": "ChEMBL document CHEMBL1137744", "about": "“Parallel synthesis, molecular modelling and further structure-activity relationship studies of new acylthiocarbamates as potent non-nucleoside HIV-1 reverse transcriptase inhibitors” (Eur J Med Chem, 2009)", "key": {"[1]": {"test_system": "Human immunodeficiency virus 1", "assay": "Antiviral activity against HIV1 3B infected in human MT4 cells assessed as inhibition of virus-induced cytopathogenicity by MTT assay", "assay_type": "functional, organism-based", "conditions": "Human immunodeficiency virus 1, 3B", "how_it_was_run": "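MT-4 cells infected with HIV-1 and read by MTT viability. EC50 is the concentration giving 50% protection of cells from virus-induced cytopathogenicity. Values are means of three separate experiments, with variation among triplicate samples under 10%.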"}, "[2]": {"assay": "Selectivity index, ratio of CC50 for human MT4 cells to EC50 for HIV1 3B", "assay_type": "toxicity, cell-based", "conditions": "read-out: Ratio CC50/EC50", "how_it_was_run": "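Computed as CC50/EC50. Both come from MTT readings in MT-4 cells: CC50 is 50% viability loss in mock-infected cells, and EC50 is 50% protection from HIV-1-induced cytopathogenicity. Each is the mean of three experiments.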"}, "[3]": {"assay": "Cytotoxicity against human MT4 cells by MTT assay", "assay_type": "cell-based", "how_it_was_run": "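Uninfected (mock-infected) MT-4 cells were exposed to compound and viability was read by MTT. CC50 is the concentration cutting viability by 50%. Values are means of three separate experiments, with triplicate samples varying by less than 10%.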"}}}
{"smiles": "O=C1c2ccccc2C(=O)N1CCOC(=S)N(C(=O)c1ccccc1)c1ccccc1", "values": [{"measurement": "EC50", "setting": "[1]", "result": 0.4, "unit": "µM"}]}
{"smiles": "Cc1ccc(N(C(=O)c2c(Cl)cccc2Cl)C(=S)OCCN2C(=O)c3ccccc3C2=O)cc1", "values": [{"measurement": "selectivity ratio", "setting": "[2]", "result": 2.4}, {"measurement": "CC50", "setting": "[3]", "result": 22, "unit": "µM"}, {"measurement": "EC50", "setting": "[1]", "result": 9, "unit": "µM"}]}
{"smiles": "O=C1c2ccccc2C(=O)N1CCOC(=S)N(C(=O)c1ccc(Cl)c([N+](=O)[O-])c1)c1ccccc1", "values": [{"measurement": "selectivity ratio", "setting": "[2]", "result": 146}, {"measurement": "CC50", "setting": "[3]", "result": 51, "unit": "µM"}, {"measurement": "EC50", "setting": "[1]", "result": 0.35, "unit": "µM"}]}
{"smiles": "Cc1ccc(N(C(=O)c2ccc([N+](=O)[O-])cc2)C(=S)OCCN2C(=O)c3ccccc3C2=O)cc1", "values": [{"measurement": "selectivity ratio", "setting": "[2]", "result": 1930}, {"measurement": "CC50", "setting": "[3]", "result": 58, "unit": "µM"}, {"measurement": "EC50", "setting": "[1]", "result": 0.03, "unit": "µM"}]}
{"smiles": "O=C1c2ccccc2C(=O)N1CCOC(=S)N(C(=O)c1cccnc1Cl)c1ccc(Cl)cc1", "values": [{"measurement": "EC50", "setting": "[1]", "result": 0.005, "unit": "µM"}]}
{"smiles": "Cc1ccc(N(C(=O)c2ccc(Br)c(C)c2)C(=S)OCCN2C(=O)c3ccccc3C2=O)cc1", "values": [{"measurement": "selectivity ratio", "setting": "[2]", "result": "> 2000"}, {"measurement": "CC50", "setting": "[3]", "result": "> 100", "unit": "µM"}, {"measurement": "EC50", "setting": "[1]", "result": 0.05, "unit": "µM"}]}
{"smiles": "Cc1ccc(N(C(=O)c2ccc(Cl)cc2Cl)C(=S)OCCN2C(=O)c3ccccc3C2=O)cc1", "values": [{"measurement": "selectivity ratio", "setting": "[2]", "result": 163}, {"measurement": "CC50", "setting": "[3]", "result": 49, "unit": "µM"}, {"measurement": "EC50", "setting": "[1]", "result": 0.3, "unit": "µM"}]}
{"smiles": "Cc1ccc(N(C(=O)c2ccc(Cl)c([N+](=O)[O-])c2)C(=S)OCCN2C(=O)c3ccccc3C2=O)cc1", "values": [{"measurement": "selectivity ratio", "setting": "[2]", "result": 783}, {"measurement": "CC50", "setting": "[3]", "result": 47, "unit": "µM"}, {"measurement": "EC50", "setting": "[1]", "result": 0.06, "unit": "µM"}]}
{"smiles": "Cc1ccc(N(C(=O)c2c(F)cccc2F)C(=S)OCCN2C(=O)c3ccccc3C2=O)cc1", "values": [{"measurement": "selectivity ratio", "setting": "[2]", "result": 65}, {"measurement": "CC50", "setting": "[3]", "result": 65, "unit": "µM"}, {"measurement": "EC50", "setting": "[1]", "result": 1, "unit": "µM"}]}
{"smiles": "O=C1c2ccccc2C(=O)N1CCOC(=S)N(C(=O)c1ccc(Cl)c(Cl)c1)c1ccccc1", "values": [{"measurement": "selectivity ratio", "setting": "[2]", "result": 104}, {"measurement": "CC50", "setting": "[3]", "result": 52, "unit": "µM"}, {"measurement": "EC50", "setting": "[1]", "result": 0.5, "unit": "µM"}]}
{"smiles": "Cc1ccc(N(C(=O)c2cc(F)ccc2F)C(=S)OCCN2C(=O)c3ccccc3C2=O)cc1", "values": [{"measurement": "selectivity ratio", "setting": "[2]", "result": 1550}, {"measurement": "CC50", "setting": "[3]", "result": 62, "unit": "µM"}, {"measurement": "EC50", "setting": "[1]", "result": 0.04, "unit": "µM"}]}
{"smiles": "O=C1c2ccccc2C(=O)N1CCOC(=S)N(C(=O)c1c(F)cccc1F)c1ccc(Cl)cc1", "values": [{"measurement": "selectivity ratio", "setting": "[2]", "result": 1950}, {"measurement": "CC50", "setting": "[3]", "result": 39, "unit": "µM"}, {"measurement": "EC50", "setting": "[1]", "result": 0.02, "unit": "µM"}]}
{"smiles": "O=C1c2ccccc2C(=O)N1CCOC(=S)N(C(=O)c1cc(F)cc(F)c1)c1ccc(Cl)cc1", "values": [{"measurement": "selectivity ratio", "setting": "[2]", "result": 8430}, {"measurement": "CC50", "setting": "[3]", "result": 59, "unit": "µM"}, {"measurement": "EC50", "setting": "[1]", "result": 0.007, "unit": "µM"}]}
{"smiles": "O=C1c2ccccc2C(=O)N1CCOC(=S)N(C(=O)c1ccco1)c1cc(Cl)cc(Cl)c1", "values": [{"measurement": "CC50", "setting": "[3]", "result": "> 100", "unit": "µM"}, {"measurement": "EC50", "setting": "[1]", "result": "> 100", "unit": "µM"}]}
{"smiles": "Cc1ccc(N(C(=O)c2cccc(C)c2)C(=S)OCCN2C(=O)c3ccccc3C2=O)cc1", "values": [{"measurement": "selectivity ratio", "setting": "[2]", "result": "> 2500"}, {"measurement": "CC50", "setting": "[3]", "result": "> 100", "unit": "µM"}, {"measurement": "EC50", "setting": "[1]", "result": 0.04, "unit": "µM"}]}
{"smiles": "O=C1c2ccccc2C(=O)N1CCOC(=S)N(C(=O)c1ccc(Cl)cc1)c1ccc(Cl)cc1", "values": [{"measurement": "EC50", "setting": "[1]", "result": 0.025, "unit": "µM"}]}
{"smiles": "O=C1c2ccccc2C(=O)N1CCCOC(=S)N(C(=O)c1cccc([N+](=O)[O-])c1)c1ccc(Cl)cc1", "values": [{"measurement": "selectivity ratio", "setting": "[2]", "result": 1.8}, {"measurement": "CC50", "setting": "[3]", "result": 53, "unit": "µM"}, {"measurement": "EC50", "setting": "[1]", "result": 29, "unit": "µM"}]}
{"smiles": "O=C1c2ccccc2C(=O)N1CCOC(=S)N(C(=O)c1ccc([N+](=O)[O-])cc1Cl)c1ccc(Cl)cc1", "values": [{"measurement": "selectivity ratio", "setting": "[2]", "result": 2380}, {"measurement": "CC50", "setting": "[3]", "result": 19, "unit": "µM"}, {"measurement": "EC50", "setting": "[1]", "result": 0.008, "unit": "µM"}]}
{"smiles": "Cc1ccc(N(C(=O)c2cccc([N+](=O)[O-])c2)C(=S)OCCN2C(=O)c3ccccc3C2=O)cc1", "values": [{"measurement": "selectivity ratio", "setting": "[2]", "result": 5000}, {"measurement": "CC50", "setting": "[3]", "result": 100, "unit": "µM"}, {"measurement": "EC50", "setting": "[1]", "result": 0.02, "unit": "µM"}]}
{"smiles": "O=C1c2ccccc2C(=O)N1COC(=S)N(C(=O)c1cccc([N+](=O)[O-])c1)c1ccc(Cl)cc1", "values": [{"measurement": "CC50", "setting": "[3]", "result": "> 100", "unit": "µM"}, {"measurement": "EC50", "setting": "[1]", "result": "> 100", "unit": "µM"}]}
{"smiles": "O=C1c2ccccc2C(=O)N1CCOC(=S)N(C(=O)c1cccc([N+](=O)[O-])c1)c1c(Cl)cc(Cl)cc1Cl", "values": [{"measurement": "CC50", "setting": "[3]", "result": 20, "unit": "µM"}, {"measurement": "EC50", "setting": "[1]", "result": "> 20", "unit": "µM"}]}
{"smiles": "O=C1c2ccccc2C(=O)N1CCOC(=S)N(C(=O)c1ccco1)c1ccc(Cl)cc1", "values": [{"measurement": "EC50", "setting": "[1]", "result": 0.007, "unit": "µM"}]}
{"smiles": "O=C1c2ccccc2C(=O)N1CCOC(=S)N(C(=O)c1ccc(Cl)nc1)c1ccc(Cl)cc1", "values": [{"measurement": "EC50", "setting": "[1]", "result": 0.006, "unit": "µM"}]}
{"smiles": "O=C1c2ccccc2C(=O)N1CCOC(=S)N(C(=O)c1ccccc1)c1ccc(Cl)cc1", "values": [{"measurement": "EC50", "setting": "[1]", "result": 0.1, "unit": "µM"}]}
{"smiles": "O=C1c2ccccc2C(=O)N1CCOC(=S)N(C(=O)c1cccs1)c1ccc(Cl)cc1", "values": [{"measurement": "EC50", "setting": "[1]", "result": 0.008, "unit": "µM"}]}
{"smiles": "O=C1c2ccccc2C(=O)N1CCOC(=S)N(C(=O)c1ccco1)c1cccc(Cl)c1Cl", "values": [{"measurement": "CC50", "setting": "[3]", "result": 100, "unit": "µM"}, {"measurement": "EC50", "setting": "[1]", "result": "> 100", "unit": "µM"}]}
